Assay results taken from ChEMBL document CHEMBL4184148 (Bioorg Med Chem Lett, 2017).
Activity calls are given as the source filed them. The rule behind the calls is not given here.

Columns and labels:
Aurora kinase B [1] = biological target: T1, Aurora kinase B (Homo sapiens, UniProt Q96GD4); assay: Inhibition of recombinant full length His-tagged human Aurora B expressed in baculovirus expression system by Z'LYTE assay
Method in brief: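 Z'LYTE biochemical kinase assay run at the Km ATP concentration for each kinase. IC50 was determined and reported ± standard error.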

Aurora kinase C = biological target: T2, Aurora kinase C (Homo sapiens, UniProt Q9UQB9); assay: Inhibition of recombinant full length GST-tagged human Aurora C expressed in baculovirus expression system by Z'LYTE assay
T2 sequence (Q9UQB9 whole entry): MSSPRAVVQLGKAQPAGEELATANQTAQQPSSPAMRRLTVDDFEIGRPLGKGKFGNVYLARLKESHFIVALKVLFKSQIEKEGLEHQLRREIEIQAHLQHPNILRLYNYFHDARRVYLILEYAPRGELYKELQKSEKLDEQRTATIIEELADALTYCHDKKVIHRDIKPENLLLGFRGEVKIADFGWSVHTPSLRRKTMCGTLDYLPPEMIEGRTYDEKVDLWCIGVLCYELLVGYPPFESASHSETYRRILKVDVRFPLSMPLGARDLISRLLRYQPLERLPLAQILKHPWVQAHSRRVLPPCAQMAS
Method in brief: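 Biochemical IC50 from a Z'LYTE kinase assay, with ATP at the Km for each kinase. Values are reported with standard error.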

Aurora kinase B [2] = biological target: T1, Aurora kinase B; assay: Inhibition of Aurora B in human HCT116 cells assessed as reduction in histone H3 phosphorylation at S10 residues after 4 hrs by Western blot analysis; assay type: cell-based
Method in brief: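 Cells were exposed to compound in dose-response for 4 h, then lysed for western blotting of histone H3 pS10. The cellular EC50 was derived from the dose-response curves. Three replicate experiments were run.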

HCT-116 [3] = assay: Cytotoxicity against human HCT116 cells assessed as reduction in cell viability after 72 hrs by CellTiter-Glo assay; assay type: functional, cell-based; details: HCT-116, 72 h
Method in brief: (§1)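 Cells were treated across a dose-response range for 72 h, and viability was read by CellTiter-Glo luminescence. Measurements were made in triplicate and reported with standard error.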

HeLa = assay: Cytotoxicity against human HeLa cells assessed as reduction in cell viability after 72 hrs by CellTiter-Glo assay; assay type: functional, cell-based; method in brief: as §1
HEK293 = assay: Cytotoxicity against human HEK293 cells assessed as reduction in cell viability after 72 hrs by CellTiter-Glo assay; assay type: cell-based; details: HEK293, 72 h; method in brief: as §1
PC-3 = assay: Cytotoxicity against human PC3 cells assessed as reduction in cell viability after 72 hrs by CellTiter-Glo assay; assay type: functional, cell-based; details: PC-3, 72 h; method in brief: as §1
HCT-116 [4] = assay: Induction of cell cycle arrest in human HCT116 cells assessed as accumulation of 4N DNA content at 500 nM after 48 hrs by propidium iodide staining-based flow cytometry; assay type: functional

T1 sequence (Q96GD4 whole entry): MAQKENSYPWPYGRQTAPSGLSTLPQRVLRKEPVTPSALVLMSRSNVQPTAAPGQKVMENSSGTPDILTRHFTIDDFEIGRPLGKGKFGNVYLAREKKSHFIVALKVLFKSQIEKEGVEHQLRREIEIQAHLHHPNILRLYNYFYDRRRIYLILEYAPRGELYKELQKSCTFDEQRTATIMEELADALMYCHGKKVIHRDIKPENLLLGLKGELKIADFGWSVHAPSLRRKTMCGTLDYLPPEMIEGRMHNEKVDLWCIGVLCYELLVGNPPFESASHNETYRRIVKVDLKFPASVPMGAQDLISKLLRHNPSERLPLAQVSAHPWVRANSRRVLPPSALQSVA

- IC50 (Aurora kinase B [1]): 34 nM
- IC50 (Aurora kinase C): 91 nM
- EC50 (Aurora kinase B [2]): 27 nM
SMILES: CCOC(=O)c1[nH]cc2c1NC1=C(C(=O)CCC1)[C@H]2c1cccc(Oc2nc3ccccc3[nH]2)c1
- IC50 (HCT-116 [3]): 3710 nM
- IC50 (HeLa): 6.11 nM
- IC50 (HEK293): 5860 nM
- IC50 (PC-3): > 10000 nM
- Activity (HCT-116 [4]): Active
